In the library only some 2.3% were active in any assay of this set; here they are far more common.
WNV protease inh: WNV NS2B-NS3 proteinase inhibition | P06935 | WNV NS2B-NS3 protease, fluorogenic substrate Ex360/Em465; stronger effect = lower value | z-score (concentration not given with the values) | 65,000 compounds, 0.18% hits | AID 577; in the data active = z-score below about -3
Target sequence (P06935 1371-1501 limits assumed): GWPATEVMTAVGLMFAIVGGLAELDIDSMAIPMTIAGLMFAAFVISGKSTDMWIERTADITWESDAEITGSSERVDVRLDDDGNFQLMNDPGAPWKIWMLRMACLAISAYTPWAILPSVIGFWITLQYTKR
Target sequence (P06935 1502-1679 limits assumed): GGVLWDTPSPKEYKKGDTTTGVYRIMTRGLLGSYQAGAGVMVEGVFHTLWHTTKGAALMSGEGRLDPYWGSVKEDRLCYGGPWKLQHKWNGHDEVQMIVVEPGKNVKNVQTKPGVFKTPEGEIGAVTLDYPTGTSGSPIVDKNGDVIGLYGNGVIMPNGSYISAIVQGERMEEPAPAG
RORA act: activators of human nuclear receptor RORA | P35398 | activation, % at 10 µM | CHO-K1 Gal4-RORA LBD luciferase reporter, luminescence; percent increase over mock-subtracted basal signal | 65,000 compounds, 1.5% hits;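 active = activation above the mean of all tested compounds plus 3 SD, cut at about 49% in these data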;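 also: 0% = DMSO-treated RORA cells and 100% = added signal equal to DMSO minus mock-transfected cells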
SF-1 act: SF-1 (human) activation. CHO-K1 Gal4-SF-1 LBD luciferase reporter; % increase over DMSO SF-1-specific signal. activation, % at 10 µM. Q13285. AID 522. 65,000 compounds, 1.9% hits;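 active = activation above the mean activation of all tested compounds plus 3 SD, cut at about 50% in these data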
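Assay system: CHO-K1 cells co-transfected with Gal4 DBD–human SF-1 LBD, 5xGal4 luciferase reporter; doses: 10 µM only; incubation: 20 h compound exposure at 37 °C after 1 h cell settling; signal: luciferase light emission; evaluation: percent activation versus DMSO; repeats: one test per compound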
MMP13 inh: MMP13 (human) collagenase inhibition | P45452 | MMP-13 fTHP FRET cleavage, Mca fluorescence | inhibition, % at 4 µM | 65,000 compounds, 0.07% hits | AID 570;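 active = inhibition above the mean of compound-free control plate wells plus 3 SD, cut at about 14% in these data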;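 also: 0% = DMSO wells and 100% = wells with reference MMP-13 inhibitor after basal subtraction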
MT1-MMP txn act: MT1-MMP promoter transcription activation; 86,000 compounds, 0.16% hits; activation factor at 10 µM; HT1080 MT1-MMP promoter luciferase reporter, luminescence, overnight; stronger effect = higher value;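 active = activation factor of at least 2 for MT1-MMP transcription at 10 µM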
Active calls of the source: *; nt = not tested or not shown.

SMILES	WNV protease inh	RORA act	SF-1 act	MMP13 inh	MT1-MMP txn act
COc1cccc(-c2cc(C(=O)Nc3ccccc3SC)no2)c1	-0.73	66*	47	-5	1.4
Cn1c(=O)c2c3c(sc2n2c(SCC(N)=O)nnc12)CC(C(C)(C)C)CC3 (stereo unspecified)	0.05	-6	6	-12	1.2
CC(C)(C)S(=O)c1cccs1 (stereo unspecified)	nt	nt	nt	nt	1.1
O=C(CNc1ccccc1)Nc1ccc(F)cc1	0.27	3	61*	1	1.7
CCOC(=O)c1sc(-c2ccccc2)cc1N	-1.2	49*	52*	-21	1.5
CCOC(=O)C1CCCN(S(=O)(=O)c2cccc3cccnc23)C1 (stereo unspecified)	0.63	6	2	6	0.9
O=C(Oc1ccccc1N1C(=O)CCC1=O)c1ccco1	0.04	4	-2	-5	1.1
Cc1c(C(=O)NCc2cccnc2)sc2nc(-c3ccccc3)cn12	-0.46	54*	33	2	nt
O=c1oc(-c2cccs2)nc2ccccc12	nt	nt	nt	nt	1.1
CNC(=O)[C@H](C)/C=C(\I)C(NC(=O)OCc1ccccc1)c1ccc(C(=O)OC)cc1 (stereo partly specified)	nt	nt	nt	nt	1.1
COc1ccc(-c2nnc(-c3ccc(Br)o3)o2)cc1OC	0.2	-4	6	-19	1.4
CCn1cnc2cc(NCc3ccc(C)cc3)ccc21	-0.5	44	50*	-7	1.4
Cn1nnnc1SCc1ccc(C(=O)Nc2nccs2)cc1	0.71	44	57*	2	1.7
CCOC(=O)c1c(C)[nH]c(C)c1C(=O)CSc1nnc(-c2ccc(OC(F)F)cc2)o1	nt	nt	nt	nt	1.2
Cc1ccc(-c2nc(C#N)c(NCCc3ccccn3)o2)cc1	1.5	61*	54*	-36	1.2
O=C(NCc1ccccc1F)C1CCCN(C(=O)NC2CCCCC2)C1 (stereo unspecified)	1.4	4	14	3	1
O=C(Nc1cccc(Cl)c1)N1CCN(Cc2ccccc2)CC1	0.96	73*	85*	6	1.6
O=C(Nc1ccccc1-c1nc2ccccc2o1)c1ccc2c(c1)OCCO2	-0.21	-8	-3	0	0.8
c1cncc(Nc2nc(-c3cccs3)cs2)c1	-1.4	59*	76*	5	1.4
COc1cc2cc(C(c3nnnn3C(C)(C)C)N3CCC(C)CC3)c(=O)[nH]c2cc1OC (stereo unspecified)	nt	nt	nt	nt	1
Cc1cc(C)n2nc(Nc3ccccc3)cc2n1	-0.92	23	62*	-12	2*
COc1ccc(-n2ncc3c(NCc4ccccn4)ncnc32)cc1	1.7	36	56*	-24	1.4
CCC/C=C(\CCC)C(NS(=O)(=O)c1ccccc1)c1ccc(C(F)(F)F)cc1 (stereo unspecified)	nt	nt	nt	nt	1.2
Cc1ccc(NC(=O)CSc2nnc(Cn3c(=O)sc4ccccc43)n2C)cc1Cl	-0.51	3	-21	6	1.1
c1ccc(-c2noc(-c3cccc4ccccc34)n2)nc1	-0.89	-11	17	-93	0.3
SMILES	WNV protease inh	RORA act	SF-1 act	MMP13 inh	MT1-MMP txn act
COC(=O)c1sc2nc(-c3ccco3)ccc2c1N	0.6	26	66*	-1	1
CCN(CC)CCOC(=O)c1ccc(N=CC2=C(O)CC(C)(C)CC2=O)cc1	-0.56	-17	-5	-6	1.2
COC(=O)c1ccc(C(NC(=O)OCc2ccccc2)/C(I)=C/[C@@H](C)C(=O)NCc2cc(C)n(C)n2)cc1 (stereo partly specified)	nt	nt	nt	nt	1.1
CCOc1ccc(N=CC2=C(O)CC(C)(C)CC2=O)cc1	2.8	15	68*	4	1.7
CCOC(=O)N1CCC(Nc2nc3ccccc3nc2NS(=O)(=O)c2ccc(Cl)cc2)CC1	-0.05	21	54*	2	1.7
Cc1ccc(CNC(=O)CSc2nc(N3CCCCC3)nc(N3CCCCC3)n2)cc1	-1.9	-29	5	1	1
CCn1c(SCC(=O)Nc2ccc3c(c2)c2ccccc2n3CC)nnc1-c1ccco1	-3*	-8	-18	8	0.9
CCOC(=O)Nc1ccc2c(C)cc(=O)oc2c1	0.19	53*	56*	-368	1.5
O=C(Nc1ccc2c(c1)oc1ccccc12)c1cccnc1	1.2	38	55*	1	1.6
CC1CCN(c2ccc(NC(=O)c3cccnc3)cc2)CC1	-0.04	48	59*	4	1.4
Nc1c(C(=O)c2ccc(F)cc2)oc2ccccc12	-0.7	8	18	-1	1.4
COc1ccc(OC)c(NS(=O)(=O)c2cccs2)c1	-6*	6	-4	6	1.2
O=C(Cc1ccccc1)Nc1nc(-c2cccs2)cs1	-1.4	67*	44	3	1.2
COc1ccc(-c2nc(-c3ccc(Br)o3)no2)cc1OC	-1.1	60*	87*	-8	1.7
COC(=O)[C@@]1(Cc2ccccc2)[C@H]2c3cc(C(=O)N4CCCC4)n(CCN4CCNC4=O)c3C[C@H]2CN1C(=O)c1ccccc1	nt	nt	nt	nt	1.1
O=C(Nc1ccc2oc(-c3ccccc3F)nc2c1)c1ccc2c(c1)OCCO2	1	61*	31	-89	nt
CCOC(=O)c1sc(NC(=O)c2ccc(Br)o2)cc1C	-1.2	69*	69*	6	1.5
CC(=O)n1c2ccccc2c2c(C#N)c(N3CCCCC3)sc21	0.95	-1	51*	7	1.1
Cc1ccsc1/C=N/Nc1nc(Cl)c(Cl)cc1Cl	nt	nt	nt	nt	1.8
CC(C)NC(=O)c1cc(-c2ccc(Br)cc2)on1	0.6	66*	35	0	5.1*
C[Si](C)(C)C#Cc1ccccc1NC(=S)Nc1ccccc1	nt	nt	nt	nt	1.1
Cc1csc2ncc(C(=O)NCc3ccc4c(c3)OCO4)c(=O)n12	-0.49	-10	5	16*	1.1
CN1CCN(c2nc3c(c(=O)[nH]c(=O)n3C)n2CCCSc2ncccn2)CC1	-0.28	17	4	-1	1.1
O=c1[nH]cnc2cc(-c3ccccc3)sc12	-0.21	18	56*	-8	1.4
NC(=O)c1c(NC(=O)c2cccs2)sc2c1CCCCCC2	-0.42	56*	45	0	1.5
SMILES	WNV protease inh	RORA act	SF-1 act	MMP13 inh	MT1-MMP txn act
O=C1Nc2ccccc2CCC1Sc1nnc(-c2ccc(Cl)cc2)s1 (stereo unspecified)	nt	nt	nt	nt	2.1*
COCCNC(=O)c1cc(-c2cccs2)on1	-0.9	145*	48	-6	1.2
CC(NC(=O)C1CCCN(C(=O)N(C)C)C1)c1ccccc1 (stereo unspecified)	nt	nt	nt	nt	1
COC(=O)c1ccc(=O)n(Cc2ccc3c(c2)OCO3)c1	0.06	-24	-8	1	1.1
COC(=O)c1ccc(C(/C=C/[C@@H](C)C(=O)NCCc2c[nH]c3ccccc23)NC(=O)OCc2ccccc2)cc1 (stereo partly specified)	nt	nt	nt	nt	1.1
c1ccc(-c2n[nH]c(-c3ccccn3)n2)nc1	2.3	24	78*	5	1.2
O=C1OC(c2ccccc2)=N/C1=C\N1CCCCC1	nt	nt	nt	nt	1.6
CCC(C)NC(=O)C1=C(C)C(=O)OC12CCC(C)CC2 (stereo unspecified)	0.46	-15	0	1	1.1
O=C(Nc1ccccn1)c1ccc(NC(=O)c2ccco2)cc1	-1.1	71*	60*	-4	1.2

Compound activity (PubChem)
